ChEMBL document CHEMBL1133770, “Synthesis and antitumor activity of new benzoheterocyclic derivatives of distamycin A” (J Med Chem, 2000)
Where “and” joins values, the source holds several entries; their conditions need not be identical. Equal entries are not always repeated.

How the values were obtained:
L1210 [1] = assay: Ratio between IC50 value on resistant cells and sensitive cells; assay type: functional, Mus musculus; design: reference not given here
In short: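 Murine L1210 leukemia cells, parental and doxorubicin- or tallimustine-resistant sublines, were grown in stationary suspension in RPMI 1640 with 10% FCS, 2 mM glutamine, […] and antibiotics. Exponentially growing cells were exposed continuously for 48 h to graded concentrations from a 1 mg/mL DMSO stock, and survivors were counted electronically. IC50 came from dose-response curves, with duplicate cultures and at least two repeats. RI was the IC50 on resistant cells divided by the IC50 on sensitive cells.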

L1210 [2] = assay: Inhibition of growth in L1210 leukemia cells resistant to Tallimustine.; assay type: functional, cell-based; settings: Mus musculus
In short: (§1)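 L1210 murine leukemia cells and their doxorubicin-resistant and tallimustine-resistant sublines were grown as stationary suspension in RPMI 1640 with 10% fetal calf serum, 2 mM L-glutamine, β-mercaptoethanol and antibiotics. Compounds were dissolved in DMSO at 1 mg/mL (stock) and diluted in medium. Exponentially growing cells were exposed continuously for 48 h, and survivors were counted electronically. IC50 (cell number reduced to 50% of untreated control) was taken from dose-response curves. Duplicate cultures were used, with vehicle controls.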

L1210 [3] = assay: In vitro antitumor activity evaluated against L1210 murine leukemia cell line; assay type: functional, cell-based; settings: Mus musculus; in short: as §1
L1210 [4] = assay: In vivo optimal nontoxic dose against murine L1210 leukemia cells after ip treatment on day 1 after tumor ip transplant; assay type: functional, Mus musculus
In short: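 L1210 leukemia cells (10^5/mouse) were implanted ip or iv in female mice, 10 per group. Compounds were made fresh in 10% Tween 80/90% saline and given ip or iv on day 1 after implant, over a dose-response range. […] Toxicity was judged by gross autopsy and weight loss.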

L1210 [5] = assay: In vivo median survival time of treated vs untreated mice x 100 against murine L1210 leukemia cells after ip treatment on day 1 after tumor iv transplant; assay type: functional, Mus musculus
L1210 [6] = assay: Inhibition of growth in L1210 leukemia cells resistant to doxorubicin(DX).; assay type: functional, cell-based; settings: Mus musculus; in short: as §1
Estrogen receptor = Estrogen receptor (Homo sapiens, UniProt Q92731+P03372); assay: Tested for 50% inhibition of generation of Human estrogen receptor polymerase chain reaction(PCR) products; assay type: protein assay
L1210 [7] = assay: In vivo median survival time of treated vs untreated mice x 100 against murine L1210 leukemia cells after iv treatment on day 1 after tumor iv transplant; assay type: functional, Mus musculus
L1210 [8] = assay: In vivo optimal nontoxic dose against murine L1210 leukemia cells after i.v. administration day 1 after tumor i.v. inoculation.
[9] = Resistance index(RI) = Ratio between IC50 value on resistant cells and sensitive cells; assay type: functional
In short: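 L1210/DX (doxorubicin-resistant), L1210/tallimustine-resistant and parental L1210 cells grown as stationary suspension in RPMI 1640 with 10% FCS. Compounds from 1 mg/mL DMSO stock, diluted in medium. Exponentially growing cells exposed continuously for 48 h, with duplicate cultures per concentration and vehicle controls. Survivors counted electronically; IC50 taken from dose-response curves. RI = resistant-line IC50 / parental L1210 IC50.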

## Cl.Cn1cc(NC(=O)c2cc(NC(=O)c3cc(NC(=O)c4cc(NC(=O)c5ccc(N(CCCl)CCCl)cc5)nn4C)cn3C)cn2C)cc1C(=O)NCCC(=N)N
L1210 [1]
  Resistance index: 326.2 and 302.3
L1210 [2]
  IC50: 10.4 nM
L1210 [3]
  IC50: 34.5 nM
L1210 [4]
  Optimal dose: 3.1 mg/kg
L1210 [5]
  T/C: 144%
L1210 [6]
  IC50: 0.42 nM

## Cl.Cn1cc(NC(=O)c2cc(NC(=O)c3cc(NC(=O)c4cc5cc(N(CCCl)CCCl)ccc5[nH]4)cn3C)cn2C)cc1C(=O)NCCC(=N)N
L1210 [1]
  Resistance index: 6.8 and 19
Estrogen receptor
  IC50: 1 nM
L1210 [7]
  T/C: 174%
L1210 [2]
  IC50: 1.2 nM
L1210 [8]
  Optimal dose: 0.39 mg/kg
L1210 [3]
  IC50: 8 nM
L1210 [6]
  IC50: 0.42 nM

## Cl.Cn1cc(NC(=O)c2cc(NC(=O)c3cc(NC(=O)c4nc(NC(=O)c5ccc(N(CCCl)CCCl)cc5)cn4C)cn3C)cn2C)cc1C(=O)NCCC(=N)N
L1210 [1]
  Resistance index: 2 and 2.1
L1210 [2]
  IC50: 5 nM
L1210 [3]
  IC50: 2370 nM
L1210 [5]
  T/C: 125%
L1210 [6]
  IC50: 0.42 nM

## Cn1cc(NC(=O)c2cc(NC(=O)c3cc(NC(=O)c4cc(NC=O)cn4C)cn3C)cn2C)cc1C(=O)NCCC(=N)N
L1210 [2]
  IC50: 1.2 nM
L1210 [6]
  IC50: 0.42 nM

## Cl.Cn1cc(NC(=O)c2cc(NC(=O)c3cc(NC(=O)c4cc5cc(N(CCCl)CCCl)ccc5o4)cn3C)cn2C)cc1C(=O)NCCC(=N)N
L1210 [1]
  Resistance index: 6.8 and 19
Estrogen receptor
  IC50: 3 nM
L1210 [7]
  T/C: 200%
L1210 [2]
  IC50: 1.2 nM
L1210 [8]
  Optimal dose: 0.39 mg/kg
L1210 [3]
  IC50: 3.7 nM
L1210 [6]
  IC50: 0.42 nM

## Cl.Cn1cc(NC(=O)c2cc(NC(=O)c3cc(N(CCCl)CCCl)cn3C)cn2C)cc1C(=O)NCCC(=N)N
L1210 [7]
  T/C: 117%
L1210 [8]
  Optimal dose: 0.78 mg/kg
L1210 [3]
  IC50: 3.9 nM
L1210 [4]
  Optimal dose: 1.6 mg/kg
L1210 [5]
  T/C: 138%

## Cl.Cn1cc(NC(=O)c2cc(NC(=O)c3cc(NC(=O)c4cc(N(CCCl)CCCl)cn4C)cn3C)cn2C)cc1C(=O)NCCC(=N)N
L1210 [7]
  T/C: 133%
L1210 [8]
  Optimal dose: 0.39 mg/kg
L1210 [3]
  IC50: 0.081 nM
L1210 [4]
  Optimal dose: 0.39 mg/kg
L1210 [5]
  T/C: 188%

## C=C(Br)C(=O)Nc1cc(C(=O)Nc2cc(C(=O)Nc3cc(C(=O)Nc4cc(C(=O)NCCC(=N)N)n(C)c4)n(C)c3)n(C)c2)n(C)n1.Cl
L1210 [3]
  IC50: 13.3 nM
L1210 [4]
  Optimal dose: 6.2 mg/kg
L1210 [5]
  T/C: 200%
L1210 [6]
  IC50: 0.42 nM

## C=C(Br)C(=O)Nc1ccc2[nH]c(C(=O)Nc3cc(C(=O)Nc4cc(C(=O)Nc5cc(C(=O)NCCC(=N)N)n(C)c5)n(C)c4)n(C)c3)cc2c1.Cl
L1210 [7]
  T/C: 213%
L1210 [2]
  IC50: 140 nM
L1210 [8]
  Optimal dose: 12.5 mg/kg
L1210 [3]
  IC50: 4.1 nM
L1210 [6]
  IC50: 36 nM

## C=C(Br)C(=O)Nc1cc(C(=O)Nc2cc(C(=O)Nc3cc(C(=O)NCCC(=N)N)n(C)c3)n(C)c2)n(C)c1.Cl
L1210 [1]
  Resistance index: 68 and 156
L1210 [2]
  IC50: 1.2 nM

## Cl.Cn1cc(NC(=O)c2cc(NC(=O)c3cc(NC(=O)c4nc5cc(NC(=O)c6ccc(N(CCCl)CCCl)cc6)ccc5[nH]4)cn3C)cn2C)cc1C(=O)NCCC(=N)N
L1210 [1]
  Resistance index: 6.8 and 19
Estrogen receptor
  IC50: 5 nM
L1210 [2]
  IC50: 1.2 nM
L1210 [3]
  IC50: 1420 nM
L1210 [6]
  IC50: 0.42 nM

## Cl.Cn1cc(NC(=O)c2cc(NC(=O)c3cc(NC(=O)c4cc5cc(N(CCCl)CCCl)ccc5n4C)cn3C)cn2C)cc1C(=O)NCCC(=N)N
L1210 [1]
  Resistance index: 6.8 and 19
Estrogen receptor
  IC50: 1 nM
L1210 [7]
  T/C: 457%
L1210 [2]
  IC50: 1.2 nM
L1210 [8]
  Optimal dose: 1.6 mg/kg
L1210 [3]
  IC50: 14.7 nM
L1210 [6]
  IC50: 0.42 nM

## Cl.Cn1cc(NC(=O)c2cc(NC(=O)c3cc(NC(=O)/C=C/c4ccc(N(CCCl)CCCl)cc4)cn3C)cn2C)cc1C(=O)NCCC(=N)N
L1210 [7]
  T/C: 267%
L1210 [8]
  Optimal dose: 6.2 mg/kg

## Cl.Cn1cc(NC(=O)c2cc(NC(=O)c3cc(NC(=O)c4cc5cc(NC(=O)c6ccc(N(CCCl)CCCl)cc6)ccc5n4C)cn3C)cn2C)cc1C(=O)NCCC(=N)N
Estrogen receptor
  IC50: 5 nM
L1210 [7]
  T/C: 183%
[9]
  Resistance index: 6.8 and 19
L1210 [2]
  IC50: 1.2 nM
L1210 [8]
  Optimal dose: 25 mg/kg
L1210 [3]
  IC50: 61.7 nM
L1210 [6]
  IC50: 0.42 nM

## Cl.Cn1cc(NC(=O)c2cc(NC(=O)c3cc(NC(=O)c4cc5cc(NC(=O)c6ccc(N(CCCl)CCCl)cc6)ccc5o4)cn3C)cn2C)cc1C(=O)NCCC(=N)N
L1210 [1]
  Resistance index: 6.8 and 19
L1210 [7]
  T/C: 150%
L1210 [2]
  IC50: 1.2 nM
L1210 [8]
  Optimal dose: 6.2 mg/kg
L1210 [3]
  IC50: 43.5 nM
L1210 [6]
  IC50: 0.42 nM

## C=C(Br)C(=O)Nc1ccc2oc(C(=O)Nc3cc(C(=O)Nc4cc(C(=O)Nc5cc(C(=O)NCCC(=N)N)n(C)c5)n(C)c4)n(C)c3)cc2c1.Cl
L1210 [7]
  T/C: 117%
L1210 [2]
  IC50: 210 nM
L1210 [8]
  Optimal dose: 0.78 mg/kg
L1210 [3]
  IC50: 6.1 nM
L1210 [6]
  IC50: 39 nM

## Cl.Cn1cc(NC(=O)c2cc(NC(=O)c3cc(NC(=O)c4cc5cc(NC(=O)c6ccc(N(CCCl)CCCl)cc6)ccc5[nH]4)cn3C)cn2C)cc1C(=O)NCCC(=N)N
L1210 [1]
  Resistance index: 5.7 and 9.2
Estrogen receptor
  IC50: 7.5 nM
L1210 [7]
  T/C: 163%
L1210 [2]
  IC50: 0.88 nM
L1210 [8]
  Optimal dose: 3.1 mg/kg
L1210 [3]
  IC50: 95.3 nM
L1210 [6]
  IC50: 0.54 nM

## Cl.Cn1cc(NC(=O)c2cc(NC(=O)c3cc(NC(=O)c4cc(NC(=O)c5ccc(N(CCCl)CCCl)cc5)cn4C)cn3C)cn2C)cc1C(=O)NCCC(=N)N
L1210 [1]
  Resistance index: 19
L1210 [2]
  IC50: 1.2 nM
L1210 [8]
  Optimal dose: 0.4 mg/kg

## C=C(Br)C(=O)Nc1ccc2c(c1)cc(C(=O)Nc1cc(C(=O)Nc3cc(C(=O)NCCC(=N)N)n(C)c3)n(C)c1)n2C.Cl
L1210 [7]
  T/C: 133%
L1210 [2]
  IC50: 150 nM
L1210 [8]
  Optimal dose: 3.1 mg/kg
L1210 [3]
  IC50: 15.3 nM
L1210 [6]
  IC50: 41 nM

## C=C(Br)C(=O)Nc1cn(C)c(C(=O)Nc2cc(C(=O)Nc3cc(C(=O)Nc4cc(C(=O)NCCC(=N)N)n(C)c4)n(C)c3)n(C)c2)n1.Cl
L1210 [1]
  Resistance index: 15.5 and 13.9
L1210 [2]
  IC50: 1.2 nM
L1210 [3]
  IC50: 46.9 nM
L1210 [4]
  Optimal dose: 6.2 mg/kg
L1210 [5]
  T/C: 163%
L1210 [6]
  IC50: 0.42 nM

## C=C(Br)C(=O)Nc1ccc2c(c1)cc(C(=O)Nc1cc(C(=O)Nc3cc(C(=O)Nc4cc(C(=O)NCCC(=N)N)n(C)c4)n(C)c3)n(C)c1)n2C.Cl
L1210 [7]
  T/C: 192%
L1210 [2]
  IC50: 150 nM
L1210 [8]
  Optimal dose: 6.2 mg/kg
L1210 [3]
  IC50: 2.4 nM
L1210 [6]
  IC50: 43 nM

## C=C(Br)C(=O)Nc1cc(C(=O)Nc2cc(C(=O)Nc3cc(C(=O)Nc4cc(C(=O)NCCC(=N)N)n(C)c4)n(C)c3)n(C)c2)n(C)c1.Cl
L1210 [7]
  T/C: 200%
L1210 [8]
  Optimal dose: 1.6 mg/kg
L1210 [4]
  Optimal dose: 3.1 mg/kg
L1210 [5]
  T/C: 725%
L1210 [6]
  IC50: 0.42 nM

## Cn1cc(NC(=O)c2cc(NC(=O)c3cc(NC=O)cn3C)cn2C)cc1C(=O)NCCC(=N)N [STALLIMYCIN]
Estrogen receptor
  IC50: 20 nM
L1210 [2]
  IC50: 142000 nM
L1210 [3]
  IC50: 10100 nM
L1210 [6]
  IC50: 459000 nM

## Cl.Cn1cc(NC(=O)c2cc(NC(=O)c3cc(NC(=O)c4ccc(N(CCCl)CCCl)cc4)cn3C)cn2C)cc1C(=O)NCCC(=N)N [TALLIMUSTINE CHLORIDE]
L1210 [7]
  T/C: 133%
L1210 [8]
  Optimal dose: 3.1 mg/kg
L1210 [4]
  Optimal dose: 3.1 mg/kg
